Laboratory results from ChEMBL document CHEMBL1165909, “Analgesic, anti-pyretic and DNA cleavage studies of novel pyrimidine derivatives of coumarin moiety” (Eur J Med Chem, 2010).
Active and inactive are the calls of the source. The calls are words filed in the database; no cut-off is given here.

How the values were obtained:
Rattus norvegicus [1] = experiment: Acute toxicity in albino Wistar rat assessed as sedation at up to 3 g/kg, po after 24 hrs; format: organism-based; settings: in vivo, 3000 mg/kg
Method in brief: (§1)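 Albino rats of either sex, groups of six, dosed from 100 up to 3000 mg kg^-1 body weight. Watched continuously for 8 h for signs such as altered motor activity, ataxia, tremors, convulsions, sedation and lacrimation. Killed at 24 h; stomach, intestine and liver inspected under magnifying lenses for ulcer-haemorrhagic spots.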

Rattus norvegicus [2] = experiment: Antipyretic activity against brewer's yeast-induced hyperthermia in albino Wistar rat assessed as change in rectal temperature at 100 mg/kg, po after 5 hrs (reference value: 34.36 +/- 0.14 degC); format: functional
Rattus norvegicus [3] = experiment: Acute toxicity in albino Wistar rat assessed as convulsion at up to 3 g/kg, po after 24 hrs; format: organism-based; settings: in vivo, 3000 mg/kg; method in brief: as §1
Rattus norvegicus [4] = experiment: Acute toxicity in albino Wistar rat assessed as haemorrhagic spots at up to 3 g/kg, po after 24 hrs; format: organism-based; settings: in vivo, 3000 mg/kg; method in brief: as §1
Rattus norvegicus [5] = experiment: Analgesic activity in albino Wistar rat assessed as reaction time required for tail flicking at 25 mg/kg, po after 30 mins by tail-flick method (reference value: 3.97 +/- 0.287 sec); format: functional
Rattus norvegicus [6] = experiment: Acute toxicity in albino Wistar rat assessed as mortality at up to 3 g/kg, po after 24 hrs; format: organism-based; settings: in vivo, 3000 mg/kg; method in brief: as §1
Rattus norvegicus [7] = experiment: Analgesic activity in albino Wistar rat assessed as reaction time required for tail flicking at 25 mg/kg, po after 90 mins by tail-flick method (reference value: 3.87 +/- 0.355 sec); format: functional
Rattus norvegicus [8] = experiment: Antipyretic activity against brewer's yeast-induced hyperthermia in albino Wistar rat assessed as change in rectal temperature at 100 mg/kg, po after 6 hrs (reference value: 33.44 +/- 0.18 degC); format: functional
Rattus norvegicus [9] = experiment: Acute toxicity in albino Wistar rat assessed as intestine ulcerhaemorrhagic spots at up to 3 g/kg, po after 24 hrs; format: organism-based; settings: in vivo, 3000 mg/kg; method in brief: as §1
Rattus norvegicus [10] = experiment: Antipyretic activity against brewer's yeast-induced hyperthermia in albino Wistar rat assessed as change in rectal temperature at 100 mg/kg, po after 1 hr (reference value: 33.78 +/- 0.18 degC); format: functional
Rattus norvegicus [11] = experiment: Acute toxicity in albino Wistar rat assessed as tremors at up to 3 g/kg, po after 24 hrs; format: organism-based; settings: in vivo, 3000 mg/kg; method in brief: as §1
Rattus norvegicus [12] = experiment: Analgesic activity in albino Wistar rat assessed as reaction time required for tail flicking at 25 mg/kg, po after 60 mins by tail-flick method (reference value: 4 +/- 0.360 sec); format: functional
Rattus norvegicus [13] = experiment: Acute toxicity in albino Wistar rat assessed as stomach ulcerhaemorrhagic spots at up to 3 g/kg, po after 24 hrs; format: organism-based; settings: in vivo, 3000 mg/kg; method in brief: as §1
Rattus norvegicus [14] = experiment: Antipyretic activity against brewer's yeast-induced hyperthermia in albino Wistar rat assessed as change in rectal temperature at 100 mg/kg, po after 3 hrs (reference value: 32.80 +/- 0.09 degC); format: functional
Rattus norvegicus [15] = experiment: Acute toxicity in albino Wistar rat assessed as ulceration at up to 3 g/kg, po after 24 hrs; format: organism-based; settings: in vivo, 3000 mg/kg; method in brief: as §1
Nucleic Acid = experiment: Induction of Escherichia coli DNA cleavage at 25 mg after 24 hrs by agarose gel electrophoresis method; format: nucleic-acid assay
Method in brief: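 E. coli grown in nutrient broth 24 h at 37 °C. Genomic DNA isolated by SDS lysis, phenol (55 °C, 10 min), chloroform:isoamyl alcohol extraction and ethanol precipitation, dissolved in TAE. Compounds at 1 mg/ml in DMF added to DNA, incubated 2 h at 37 °C. Run on agarose gel at 50 V about 30 min, stained with ethidium bromide, bands compared with DNA marker.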

Structure (SMILES)	Activity (Rattus norvegicus [1])	T (Rattus norvegicus [2]) [°C]	Activity (Rattus norvegicus [3])	Activity (Rattus norvegicus [4])	Time (Rattus norvegicus [5]) [s]	Activity (Rattus norvegicus [6])	Time (Rattus norvegicus [7]) [s]	T (Rattus norvegicus [8]) [°C]	Activity (Rattus norvegicus [9])	T (Rattus norvegicus [10]) [°C]	Activity (Rattus norvegicus [11])	Time (Rattus norvegicus [12]) [s]	Activity (Rattus norvegicus [13])	T (Rattus norvegicus [14]) [°C]	Activity (Rattus norvegicus [15])	Activity (Nucleic Acid)
Nc1nc(-c2ccccc2)cc(-c2ccc(OCc3cc(=O)oc4ccc(Cl)cc34)cc2)n1	Non-toxic	32.09	Non-toxic	Non-toxic	5.02	Non-toxic	7.1	32.54	Non-toxic	32.74	Non-toxic	7	Non-toxic	32.45	Non-toxic	–
Nc1nc(-c2ccccc2)cc(-c2ccc(OCc3cc(=O)oc4ccc5ccccc5c34)cc2)n1	Non-toxic	32.22	Non-toxic	Non-toxic	4	Non-toxic	8	31.88	Non-toxic	32.8	Non-toxic	7.25	Non-toxic	31.84	Non-toxic	–
Cc1c(N(C)CS(=O)(=O)[O-])c(=O)n(-c2ccccc2)n1C.[Na+] [DIPYRONE SODIUM]	–	–	–	–	5.77	–	9.02	–	–	–	–	8.76	–	–	–	–
Cc1ccc2c(COc3ccc(-c4cc(-c5ccccc5)nc(N)n4)cc3)cc(=O)oc2c1	Non-toxic	33.8	Non-toxic	Non-toxic	5.1	Non-toxic	7.5	32.8	Non-toxic	32.74	Non-toxic	6.75	Non-toxic	32.6	Non-toxic	Active
O=c1cc(COc2ccc(-c3cc(-c4ccccc4)nc(S)n3)cc2)c2ccc3ccccc3c2o1	Non-toxic	33.09	Non-toxic	Non-toxic	4.52	Non-toxic	6.25	32.5	Non-toxic	33.01	Non-toxic	5.25	Non-toxic	32	Non-toxic	Active
Nc1nc(-c2ccccc2)cc(-c2ccc(OCc3cc(=O)oc4c3ccc3ccccc34)cc2)n1	Non-toxic	32.51	Non-toxic	Non-toxic	4.04	Non-toxic	5	32.09	Non-toxic	32.68	Non-toxic	4.75	Non-toxic	31.4	Non-toxic	–
O=c1cc(COc2ccc(-c3cc(-c4ccccc4)nc(S)n3)cc2)c2c(ccc3ccccc32)o1	Non-toxic	33.01	Non-toxic	Non-toxic	4.25	Non-toxic	–	32.66	Non-toxic	32.92	Non-toxic	4.5	Non-toxic	31.98	Non-toxic	Active
Cc1ccc2oc(=O)cc(COc3ccc(-c4cc(-c5ccccc5)nc(O)n4)cc3)c2c1	Non-toxic	33.12	Non-toxic	Non-toxic	4.48	Non-toxic	6.2	32.97	Non-toxic	33.18	Non-toxic	5.46	Non-toxic	32.31	Non-toxic	Active
O=c1cc(COc2ccc(-c3cc(-c4ccccc4)nc(O)n3)cc2)c2cc(Cl)ccc2o1	Non-toxic	33.28	Non-toxic	Non-toxic	4.02	Non-toxic	4.25	32.61	Non-toxic	33.18	Non-toxic	4.04	Non-toxic	32.64	Non-toxic	Active
Cc1ccc2oc(=O)cc(COc3ccc(-c4cc(-c5ccccc5)nc(N)n4)cc3)c2c1	Non-toxic	33.3	Non-toxic	Non-toxic	4.75	Non-toxic	7.25	33	Non-toxic	32.66	Non-toxic	6.75	Non-toxic	31.68	Non-toxic	–
O=c1cc(COc2ccc(-c3cc(-c4ccccc4)nc(O)n3)cc2)c2c(ccc3ccccc32)o1	Non-toxic	32.82	Non-toxic	Non-toxic	5	Non-toxic	8.87	32.68	Non-toxic	32.22	Non-toxic	8.25	Non-toxic	32.72	Non-toxic	Active
Cc1ccc2c(COc3ccc(-c4cc(-c5ccccc5)nc(S)n4)cc3)cc(=O)oc2c1	Non-toxic	32.9	Non-toxic	Non-toxic	4.5	Non-toxic	7.5	31.82	Non-toxic	32.81	Non-toxic	7.25	Non-toxic	32.66	Non-toxic	Active
O=c1cc(COc2ccc(-c3cc(-c4ccccc4)nc(S)n3)cc2)c2cc(Cl)ccc2o1	Non-toxic	32.84	Non-toxic	Non-toxic	5.1	Non-toxic	8.5	32.84	Non-toxic	32.5	Non-toxic	7.54	Non-toxic	32.61	Non-toxic	–
Cc1ccc2c(COc3ccc(-c4cc(-c5ccccc5)nc(O)n4)cc3)cc(=O)oc2c1	Non-toxic	33.1	Non-toxic	Non-toxic	4.5	Non-toxic	7.75	32.4	Non-toxic	32.4	Non-toxic	6.25	Non-toxic	32.84	Non-toxic	Active
Cc1ccc2oc(=O)cc(COc3ccc(-c4cc(-c5ccccc5)nc(S)n4)cc3)c2c1	Non-toxic	32.8	Non-toxic	Non-toxic	4.5	Non-toxic	7.45	31.98	Non-toxic	32.55	Non-toxic	6.5	Non-toxic	32.77	Non-toxic	–
